# Assay outcomes from PubChem.
# Tn7 DDE FP: inhibitors of Tn7 peptide binding to fibrin DD(E), primary screen, biochemical, fluorescence polarization, human fibrin, Tn7 probe. FP displacement of FITC-Tn7 peptide from fibrin DD(E); 0% = median of compound wells per plate. inhibition, % at 8.3 µM. Fibrinogen beta chain (Homo sapiens), P02675. actives 0.13% (n = 370,000);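 active = inhibition above the mean of compounds falling within the control limits plus 3 SD of them, cut at about 14% in these data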;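 note: 0% = plate median of compound wells and 100% = 10 µM Aha-Tn7 peptide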
#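 System: human fibrin DD(E); quantity: Fibrin-DD(E) at 2 µM final; also added: fluorescent Tn7 probe at 0.1 µM; compound dosing: single nominal test concentration of 8.3 µM per compound; schedule: 10 min preincubation, 3 h with tracer, room temperature; detection: fluorescence polarization of the labelled Tn7 tracer; repeats: one replicate per compound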
# ABHD4 inh: ABHD4 inhibitors, primary screen, biochemical, fluorescence polarization, mouse. purified mABHD4, FP-Rh probe fluorescence polarization. (Lyso)-N-acylphosphatidylethanolamine lipase (Mus musculus), Q8VD66. actives 0.54% (n = 370,000). inhibition, % at 8.92 µM. AID 720543, 2013;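 active = inhibition exceeding the mean over every tested compound plus 3 SD, cut at about 30% in these data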;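 note: 0% = plate median of compound wells and 100% = S159A mutant with DMSO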
#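 Assay system: wild-type mouse ABHD4 protein; compound: single nominal dose of 8.92 µM, 0.89% DMSO final; schedule: 45 min + 60 min at 25 °C; measured by: FP readout, ex 525 nm / em 598 nm; evaluation: % inhibition of FP-Rh probe binding versus controls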
# HTRA1 inh: HTRA1 serine protease inhibitors, primary screen, biochemical, fluorescence polarization, HTS; recombinant HTRA1, FP-rhodamine activity-based probe; inhibition, % at 5.96 µM; actives 0.5% (n = 340,000); in the data active = inhibition above about 36%;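 note: 0% = enzyme with DMSO and 100% = wells lacking enzyme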
# Target sequence (Q92743 whole entry, looked up): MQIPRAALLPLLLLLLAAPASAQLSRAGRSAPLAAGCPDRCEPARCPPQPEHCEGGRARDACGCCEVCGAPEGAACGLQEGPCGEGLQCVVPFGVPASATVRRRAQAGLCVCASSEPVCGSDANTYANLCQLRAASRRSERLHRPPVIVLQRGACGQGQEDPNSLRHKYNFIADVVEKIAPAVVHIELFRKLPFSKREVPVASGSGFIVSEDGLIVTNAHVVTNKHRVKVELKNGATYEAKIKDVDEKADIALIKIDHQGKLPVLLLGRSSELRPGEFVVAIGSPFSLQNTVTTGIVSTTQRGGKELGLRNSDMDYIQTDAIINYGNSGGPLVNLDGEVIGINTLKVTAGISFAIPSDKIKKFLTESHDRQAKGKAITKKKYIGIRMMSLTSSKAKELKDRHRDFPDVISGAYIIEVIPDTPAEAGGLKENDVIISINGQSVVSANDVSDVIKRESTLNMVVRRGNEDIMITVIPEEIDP
# Tn6 DDE FP: inhibitors of Tn6 peptide binding to fibrin DD(E), primary screen, biochemical, fluorescence polarization, human fibrin, Tn6 probe; Fibrin DD(E) TRITC-Tn6 fluorescence polarization displacement; inhibition, % at 8.3 µM; actives 0.21% (n = 370,000);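 active = inhibition above a per-campaign cutoff: mean of compounds within control limits plus 3 SD, cut at about 15% in these data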;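 note: 0% = median of all compound wells on the plate and 100% = blocking peptide control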
# TCR CD3 inh: inhibitors of human TCR-CD3 interaction, primary screen, biochemical, fluorescence, TAMRA-labeled TCR probe | inhibition, % at 9.4 µM | AID 651800, 2012 | T-cell receptor (TCR) | actives 0.37% (n = 360,000); in the data active = inhibition above about 19%;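 note: recombinant mutant TCR 2C K166C tagged with TAMRA read by polarization; 0% = receptor in buffer alone and 100% = receptor with positive control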
# DDE Tn7 confirm: inhibitors of Tn7 peptide binding to fibrin DD(E), confirmation, biochemical, fluorescence polarization, human fibrin, Tn7 probe; inhibition, % at 8.3 µM; FP displacement of TRITC-Tn7 peptide from DD(E); 0% set at plate's compound-well median; actives 5% (n = 460); shares compounds with Tn7 DDE FP;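 active = inhibition above the campaign cutoff, the mean of compounds within control limits plus 3 SD, cut at about 14% in these data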;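 note: 100% = median FP of high control wells holding Aha-Tn7 inhibitor peptide; displacers lower polarization since freed probe rises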
# Tn7 DDE ctr: DD(E)-Tn7 binding inhibition, counter-screen; AID 720633; inhibition, % at 8.3 µM; fibrin DD(E), TRITC-Tn7 probe displacement, fluorescence polarization; actives 3% (n = 460); shares compounds with Tn7 DDE FP;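 active = inhibition above the cutoff, the mean of compounds lying between the control bounds plus 3 SD of those compounds, cut at about 17% in these data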;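 note: 0% = median of compound sample wells and 100% = excess unlabeled Aha-Tn7 peptide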
# * = called active by the depositor; · = not tested or not shown. Compounds with a hit are over-represented: about 1.3% of the library has one in this group of screens.
SMILES,Tn7 DDE FP,ABHD4 inh,HTRA1 inh,Tn6 DDE FP,TCR CD3 inh,DDE Tn7 confirm,Tn7 DDE ctr
CC(C)(C)c1cc[n+](-c2[nH]c(=O)sc2/C=N/NC([S-])=Nc2ccccc2)cc1,20*,24,27,-4,-3,-6,-11
Cc1nn(C)c(C)c1CCC(=O)O,14*,-4,4,2,-7,3,4
Cc1cc(NC(=O)COC(=O)c2ccc(OC(F)(F)F)cc2)no1,16*,-5,-5,3,-4,8,2
COc1ccc(Cl)cc1C(=O)NNC(=O)CSc1nnc2ccccn12,0,-2,-2,0,13,·,·
COc1ccc(Cl)c(OC)c1C(=O)NC(=O)Nc1c(F)cc(F)cc1F,4,-1,·,3,5,·,·
CCN(CCO)Cc1csc2ccc(C(C)(C)C)cc12,2,11,-8,1,4,·,·
CCOCC(=O)Nc1cccc(Br)c1,1,-3,3,-1,3,·,·
O=C(Cc1c[nH]c2ccccc12)Nc1ccc(Nc2cccnc2)c(-c2ccc(Oc3ccccc3)cc2)c1,2,9,·,-2,1,·,·
Cc1ccnc(N=O)c1,6,12,7,2,1,·,·
O=C(c1ccc(F)cc1)N1CCC(C(=O)N2CCCc3ccccc32)CC1,-3,7,2,6,3,·,·
c1ccc(-c2ccc3ccccc3n2)cc1,-3,-14,-1,-11,-6,·,·
CN(C)S(=O)(=O)N1CCC(Oc2ccc(C(=O)NCc3cnn(C)c3)cc2)CC1,14*,1,-7,-1,-4,7,0
Cc1cc(C(=O)NNc2c(Cl)cccc2Cl)no1,14*,-6,-6,3,0,2,-3
COc1ccc(C=Cc2ccc3ccccc3n2)c(OC)c1,27*,15,-13,8,9,6,5
Nc1ccc(S(=O)(=O)NNC(=O)C(=O)NNc2ccccn2)cc1,-2,15,-6,1,-2,·,·
C[C@H]1CN=C(N(C)C)N1CCCCc1ccccc1,16*,2,-1,6,6,9,5
Cc1ccc(CN2CC(N3CC=CC3)CS2(=O)=O)cc1 (stereo unspecified),-2,-6,·,-2,-8,·,·
O=C(COC(=O)C1CCC1)Nc1ccc(OC(F)F)cc1,-2,-18,1,-2,-5,·,·
Cc1cc(NCc2ccccn2)n2nc(C)c(-c3ccccc3)c2n1,9,25,18,13,-6,·,·
Cc1cccc(CCNC(=O)CCNS(=O)(=O)c2cc(Br)cnc2N)c1,2,0,-5,1,-4,·,·
O=C(N[C@@H](Cc1cccnc1)C(=O)N1CCC[C@H]1C(=O)NC1CCCC1)c1cccs1,2,-11,·,2,0,·,·
O=c1oc2cc(O)ccc2cc1-c1nc2ccccc2o1,38*,4,·,-3,-3,14*,-5
COc1ccc(S(=O)(=O)N2CCOCC2)cc1NC(=O)c1ccc(OC(F)F)cc1,15*,-1,-10,-5,1,-7,-12
CC(=O)n1c2ccccc2c2ccccc21,14*,-5,-12,9,-3,1,-7
CCC(C)[C@H](NC(=O)OC(C)(C)C)c1nnc(SCc2c(C)[nH]c(=O)[nH]c2=O)o1 (stereo partly specified),2,4,-2,-6,-1,·,·
SMILES,Tn7 DDE FP,ABHD4 inh,HTRA1 inh,Tn6 DDE FP,TCR CD3 inh,DDE Tn7 confirm,Tn7 DDE ctr
Cc1ccc(N/C=C/C(=O)c2ccc(C)cc2)cc1,15*,-6,-24,4,1,3,3
O=[N+]([O-])c1ccc(Cl)c(/C=N/n2c(COc3ccccc3)n[nH]c2=S)c1,0,-7,5,3,7,·,·
CC(NC(=O)COC(=O)[C@@H]1CCCN1S(=O)(=O)c1ccccc1F)C12CC3CC(CC(C3)C1)C2 (stereo partly specified),14*,-1,-27,3,8,0,0
CC(=O)Nc1cc(-c2cccc(NS(C)(=O)=O)c2)cn2c(-c3cccc(C(F)(F)F)c3)cnc12,-5,-27,·,-1,-3,·,·
CCOC(=O)c1c(-c2ccccc2)oc2ccc(O)c(CN3CCCC3)c12,15*,2,-4,4,1,-2,-7
CCN(CC)S(=O)(=O)c1cccc(-c2nnc(SCc3ncc(-c4ccccc4)o3)n2C)c1,15*,5,-4,5,1,-4,-10
Cc1cc(C(F)F)n2ncc(C(=O)NCc3ccccc3C(F)(F)F)c2n1,14*,-10,-6,3,-4,1,-2
COc1ccccc1C(=O)NCC(=O)OCC(=O)Nc1ccc2[nH]c(=O)[nH]c2c1,15*,-5,-1,3,1,5,-5
O=C(NNC(=O)c1ccccc1-n1cccc1)c1cncc(Br)c1,16*,-6,0,0,-3,7,2
O=C(c1cccc(NC2=NC3CS(=O)(=O)CC3S2)c1)N1CCN(c2cccc(Cl)c2)CC1 (stereo unspecified),17*,-2,-1,1,0,7,-4
COc1ccc(S(=O)(=O)N2CCN(CC(=O)NCCc3cccs3)CC2)cc1,15*,2,5,5,4,-3,-7
Cc1ccc(CC(=O)Nc2ccc(F)c([N+](=O)[O-])c2)cc1C,0,1,-12,1,4,·,·
